According to ChEMBL document CHEMBL2062435, “Synthesis and in vitro antibacterial activity of gemifloxacin derivatives containing a substituted benzyloxime moiety” (2012):
Converted amounts (≈) assume the structure as drawn.

Tested on: Pseudomonas aeruginosa
Experiment: Antimicrobial activity against extended spectrum beta-lactamases-producing Pseudomonas aeruginosa 10-20 after 18-24 hrs by two-fold serial dilution method
Assay type: functional
In short: (§1)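 Agar-medium twofold serial dilution against Gram-positive and Gram-negative strains; MIC taken as the lowest compound concentration giving complete inhibition of bacterial growth after incubation at 35 °C for 18-24 h.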

SMILES | MIC
CO/N=C1\CN(c2nc3c(cc2F)c(=O)c(C(=O)O)cn3C2CC2)CC1CN (stereo not given) [GEMIFLOXACIN] | 0.5 µg/mL (≈ 1.28 µM)

Tested on: Klebsiella pneumoniae
Experiment: Antimicrobial activity against extended spectrum beta-lactamases-producing Klebsiella pneumoniae 10-3 after 18-24 hrs by two-fold serial dilution method
Assay type: functional
In short: as §1

SMILES | MIC
CO/N=C1\CN(c2nc3c(cc2F)c(=O)c(C(=O)O)cn3C2CC2)CC1CN (stereo not given) [GEMIFLOXACIN] | 16 µg/mL (≈ 41.1 µM)

Tested on: Escherichia coli
Experiment: Antimicrobial activity against extended spectrum beta-lactamases-producing Escherichia coli 10-3 after 18-24 hrs by two-fold serial dilution method
Assay type: functional
In short: as §1

SMILES | MIC
CO/N=C1\CN(c2nc3c(cc2F)c(=O)c(C(=O)O)cn3C2CC2)CC1CN (stereo not given) [GEMIFLOXACIN] | 2 µg/mL (≈ 5.14 µM)

Tested on: Staphylococcus aureus
Experiment: Antimicrobial activity against extended spectrum beta-lactamases-producing methicillin-sensitive Staphylococcus aureus 10-14 after 18-24 hrs by two-fold serial dilution method
Assay type: functional
In short: as §1

SMILES | MIC
CO/N=C1\CN(c2nc3c(cc2F)c(=O)c(C(=O)O)cn3C2CC2)CC1CN (stereo not given) [GEMIFLOXACIN] | 0.06 µg/mL (≈ 0.154 µM)

Tested on: Pseudomonas aeruginosa
Experiment: Antimicrobial activity against extended spectrum beta-lactamases-producing Pseudomonas aeruginosa 10-18 after 18-24 hrs by two-fold serial dilution method
Assay type: functional
In short: as §1

SMILES | MIC
CO/N=C1\CN(c2nc3c(cc2F)c(=O)c(C(=O)O)cn3C2CC2)CC1CN (stereo not given) [GEMIFLOXACIN] | 2 µg/mL (≈ 5.14 µM)

Tested on: Staphylococcus epidermidis
Experiment: Antimicrobial activity against extended spectrum beta-lactamases-producing methicillin-sensitive Staphylococcus epidermidis 10-11 after 18-24 hrs by two-fold serial dilution method
Assay type: functional
In short: as §1

SMILES | MIC
CO/N=C1\CN(c2nc3c(cc2F)c(=O)c(C(=O)O)cn3C2CC2)CC1CN (stereo not given) [GEMIFLOXACIN] | 16 µg/mL (≈ 41.1 µM)

Tested on: Enterococcus faecalis
Experiment: Antimicrobial activity against Enterococcus faecalis 10-5 after 18-24 hrs by two-fold serial dilution method
Assay type: functional
In short: as §1

SMILES | MIC
CO/N=C1\CN(c2nc3c(cc2F)c(=O)c(C(=O)O)cn3C2CC2)CC1CN (stereo not given) [GEMIFLOXACIN] | 1 µg/mL (≈ 2.57 µM)

Tested on: Staphylococcus epidermidis
Experiment: Antimicrobial activity against extended spectrum beta-lactamases-producing methicillin-resistant Staphylococcus epidermidis 10-10 after 18-24 hrs by two-fold serial dilution method
Assay type: functional
In short: (§2)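 Agar twofold serial dilution MIC against clinical isolates. MIC was taken as the lowest concentration giving complete inhibition of bacterial growth after incubation at 35 °C for 18-24 h.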

SMILES | MIC
CO/N=C1\CN(c2nc3c(cc2F)c(=O)c(C(=O)O)cn3C2CC2)CC1CN (stereo not given) [GEMIFLOXACIN] | 2 µg/mL (≈ 5.14 µM)

Tested on: Escherichia coli
Experiment: Antimicrobial activity against Escherichia coli ATCC 25922 after 18-24 hrs by two-fold serial dilution method
Assay type: functional
In short: as §1

SMILES | MIC
CO/N=C1\CN(c2nc3c(cc2F)c(=O)c(C(=O)O)cn3C2CC2)CC1CN (stereo not given) [GEMIFLOXACIN] | 0.03 µg/mL (≈ 0.077 µM)

Tested on: Pseudomonas aeruginosa
Experiment: Antimicrobial activity against extended spectrum beta-lactamases-producing Pseudomonas aeruginosa 10-9 after 18-24 hrs by two-fold serial dilution method
Assay type: functional
In short: as §1

SMILES | MIC
CO/N=C1\CN(c2nc3c(cc2F)c(=O)c(C(=O)O)cn3C2CC2)CC1CN (stereo not given) [GEMIFLOXACIN] | 0.5 µg/mL (≈ 1.28 µM)

Tested on: Staphylococcus aureus
Experiment: Antimicrobial activity against extended spectrum beta-lactamases-producing methicillin-resistant Staphylococcus aureus 10-11 after 18-24 hrs by two-fold serial dilution method
Assay type: functional
In short: as §2

SMILES | MIC
CO/N=C1\CN(c2nc3c(cc2F)c(=O)c(C(=O)O)cn3C2CC2)CC1CN (stereo not given) [GEMIFLOXACIN] | 4 µg/mL (≈ 10.3 µM)

Tested on: Staphylococcus aureus
Experiment: Antimicrobial activity against methicillin-resistant Staphylococcus aureus clinical isolate after 18-24 hrs by two-fold serial dilution method
Assay type: functional
In short: as §2

SMILES | MIC50 | MIC90
CO/N=C1\CN(c2nc3c(cc2F)c(=O)c(C(=O)O)cn3C2CC2)CC1CN (stereo not given) [GEMIFLOXACIN] | 2 µg/mL (≈ 5.14 µM) | 8 µg/mL (≈ 20.5 µM)

Tested on: Escherichia coli
Experiment: Antimicrobial activity against extended spectrum beta-lactamases-producing Escherichia coli 10-2 after 18-24 hrs by two-fold serial dilution method
Assay type: functional
In short: as §1

SMILES | MIC
CO/N=C1\CN(c2nc3c(cc2F)c(=O)c(C(=O)O)cn3C2CC2)CC1CN (stereo not given) [GEMIFLOXACIN] | 16 µg/mL (≈ 41.1 µM)

Tested on: Escherichia coli
Experiment: Antimicrobial activity against Escherichia coli 10-2 after 18-24 hrs by two-fold serial dilution method
Assay type: functional
In short: as §1

SMILES | MIC
CO/N=C1\CN(c2nc3c(cc2F)c(=O)c(C(=O)O)cn3C2CC2)CC1CN (stereo not given) [GEMIFLOXACIN] | 0.5 µg/mL (≈ 1.28 µM)

Tested on: Enterococcus faecium
Experiment: Antimicrobial activity against Enterococcus faecium 10-5 after 18-24 hrs by two-fold serial dilution method
Assay type: functional
In short: as §1

SMILES | MIC
CO/N=C1\CN(c2nc3c(cc2F)c(=O)c(C(=O)O)cn3C2CC2)CC1CN (stereo not given) [GEMIFLOXACIN] | 8 µg/mL (≈ 20.5 µM)

Tested on: Staphylococcus epidermidis
Experiment: Antimicrobial activity against methicillin-resistant Staphylococcus epidermidis clinical isolate after 18-24 hrs by two-fold serial dilution method
Assay type: functional

SMILES | MIC50 | MIC90
CO/N=C1\CN(c2nc3c(cc2F)c(=O)c(C(=O)O)cn3C2CC2)CC1CN (stereo not given) [GEMIFLOXACIN] | 0.25 µg/mL (≈ 0.642 µM) | 8 µg/mL (≈ 20.5 µM)

Tested on: Escherichia coli
Experiment: Antimicrobial activity against extended spectrum beta-lactamases-producing Escherichia coli 10-4 after 18-24 hrs by two-fold serial dilution method
Assay type: functional
In short: as §1

SMILES | MIC
CO/N=C1\CN(c2nc3c(cc2F)c(=O)c(C(=O)O)cn3C2CC2)CC1CN (stereo not given) [GEMIFLOXACIN] | 8 µg/mL (≈ 20.5 µM)

Tested on: Streptococcus pneumoniae
Experiment: Antimicrobial activity against extended spectrum beta-lactamases-producing Streptococcus pneumoniae 10-1 after 18-24 hrs by two-fold serial dilution method
Assay type: functional
In short: as §1

SMILES | MIC
CO/N=C1\CN(c2nc3c(cc2F)c(=O)c(C(=O)O)cn3C2CC2)CC1CN (stereo not given) [GEMIFLOXACIN] | 2 µg/mL (≈ 5.14 µM)
